Screening results deposited in PubChem BioAssay by several laboratories.
L major viab: Leishmania major promastigote growth inhibition; Leishmania major promastigotes, resazurin fluorescence viability; inhibition, % at 10 µM; actives 9% (n = 200,000); AID 1063; in the data active = inhibition above about 50%;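 also: promastigotes grown with compound for 44 hours at 28 °C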
PMI activator: activators of human phosphomannose isomerase. actives 0.005% (n = 190,000). activation factor at 20 µM. AID 1214. P34949. purified human PMI, coupled resazurin fluorescence, 20 min; stronger effect = higher value; 1 = vehicle control, 0 substrate-free wells;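 active = activation factor of 2 or more at 20 µM, relative to plate controls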
Target sequence (P34949 whole entry, looked up): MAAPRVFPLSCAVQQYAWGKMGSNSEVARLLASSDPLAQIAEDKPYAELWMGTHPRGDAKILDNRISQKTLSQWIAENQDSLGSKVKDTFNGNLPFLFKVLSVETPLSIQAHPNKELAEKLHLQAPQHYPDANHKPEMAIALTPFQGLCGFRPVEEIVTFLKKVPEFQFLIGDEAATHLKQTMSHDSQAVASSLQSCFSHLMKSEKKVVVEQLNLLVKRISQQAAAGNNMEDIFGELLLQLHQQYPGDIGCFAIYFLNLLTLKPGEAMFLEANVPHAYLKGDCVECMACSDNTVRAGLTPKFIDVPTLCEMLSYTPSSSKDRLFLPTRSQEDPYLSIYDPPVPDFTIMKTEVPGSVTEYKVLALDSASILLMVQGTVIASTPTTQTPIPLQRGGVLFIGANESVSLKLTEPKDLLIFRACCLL
PTEN del growth: suppresses growth of cells with PTEN deletion. actives 1.2% (n = 140,000). viability, % at 10 µM. AID 827. HCT116 PTEN-null viability, CellTiter-Glo, 60 h; stronger effect = lower value;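 active = viability at or below a set limit, 4 SD under the median of all tested compounds, cut at about 3.7% in these data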;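 also: PTEN knockout HCT116 line with beta catenin targeted HCT116 as companion control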
PMI act satM6P: activators of human phosphomannose isomerase at near-saturating mannose 6-phosphate | activation factor at 20 µM | AID 1216 | actives 0.34% (n = 190,000) | coupled PMI enzyme assay, resazurin fluorescence, 20 min; stronger effect = higher value; 1 = untreated enzyme, 0 = substrate-free blank;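 active = activation factor of 2 or more at 20 µM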
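Test system: human phosphomannose isomerase with PGI, G6PDH, diaphorase coupling enzymes / Doses: 20 µM compound, 1% DMSO / Times: enzyme reaction with compound 20 min at room temperature / Measured by: Diaphorase-driven resazurin-to-resorufin fluorescence, excitation 544, emission 590 nm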
HCT116 bCat-KO: beta-catenin-lacking colon tumor cell growth suppression; HCT116 beta-catenin knockout viability, CellTiter-Glo, 60 h; stronger effect = lower value; viability, % at 10 µM; actives 1.5% (n = 140,000);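 active = viability at or under a set limit, the compound median less 4 SD, cut at about 6% in these data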;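 also: 0% = Hyamine 1622 control at 20 µM and 100% = untreated cell control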
* marks the source's active call; other numbers are inactive results; nt = no result shown. A selection: hits, their analogues and other compounds. The true share with any hit is near 9.6%.

SMILES	L major viab	PMI activator	PTEN del growth	PMI act satM6P	HCT116 bCat-KO
CCOC(=O)c1c(NC(=O)Cn2cc([N+](=O)[O-])cn2)sc2c1CCC2	-4	1	86	1	83
O=C(O)C(Cc1ccccc1)n1c(=S)[nH]c2ccccc2c1=O (configuration not stated)	-5	1	nt	1	nt
COC(=O)c1ccc(CNC(=O)COC(=O)c2ccc(N(C)C)cc2)cc1	1	1.1	nt	1.1	nt
COc1cccc(/C=C/C(=O)Nc2cccc(C(C)=O)c2)c1OC	11	0.9	nt	0.9	nt
Cc1cc(OCc2cccc(Cl)c2)c(C)cc1CN1CCOCC1	81*	1	nt	1	nt
CCCNC(=O)c1c(N)n(-c2ccc3c(c2)OCO3)c2nc3ccccc3nc12	-3	0.9	36	0.6	20
Cc1ccc(C(c2c(C)n(C)n(-c3ccccc3)c2=O)c2c(C)n(C)n(-c3ccccc3)c2=O)s1	94*	1.3	nt	1.3	nt
CC(C(=O)Nc1ccc2c(c1)OCO2)N(c1ccc(Cl)cc1)S(C)(=O)=O (configuration not stated)	97*	1	101	1.1	93
Cc1cccc(/C=C(\c2nc3ccccc3[nH]2)S(=O)(=O)c2ccccc2)c1	100*	0.9	0.9*	0.9	1.9*
CCc1ccccc1NC(=S)NC1CC2CCC(C1)N2Cc1ccco1 (configuration not stated)	71*	1	84	1	66
COc1cccc(OC)c1C(=O)Nn1c(-c2cccs2)nc2ccccc2c1=O	-1	1	92	0.9	88
Cc1ccc2cc(CN(CCCN3CCOCC3)C(c3nnnn3Cc3ccco3)C(C)C)c(=O)[nH]c2c1C (configuration not stated)	67*	nt	nt	nt	nt
CCOc1cccc(OCCCNCCCOC)c1	88*	1	93	1.1	98
COC(=O)c1cn(N(C)c2ncc(C(F)(F)F)cc2Cl)c(=O)c2ccccc12	1	0.9	78	0.9	82
COc1ccc(NC(=O)Cn2nnc(-c3ccccc3NS(=O)(=O)c3ccccc3)n2)cc1	44	0.9	27	1	23
CCN(CC)CCC(C)OC(c1ccccc1)c1ccccc1 (configuration not stated)	100*	1.1	nt	1.1	nt
OC(CNC1CCCC1)COc1c(F)cc(Br)cc1F (configuration not stated)	93*	1	nt	1	98
CC(=O)c1ccc(N2Cc3ccccc3C3(CCOCC3)C2=N)cc1	0	1.1	nt	0.9	nt
COc1ccc(N(C(=O)COc2ccccc2)C2C=CS(=O)(=O)C2)cc1 (configuration not stated)	-4	1	109	1	94
CN(Cc1cn(-c2ccccc2)nc1-c1ccc2c(c1)OCO2)Cc1nccn1C	24	0.9	nt	1	nt
COC(=O)c1c(C)nn(-c2ccccc2)c1N	-3	1	86	1	90
CC(C)(C)c1ccc(OCCCNCc2ccccc2)cc1	99*	0.9	23	1	22
Cc1nc2ccc(S(=O)(=O)Nc3ccccc3C)cc2s1	18	1	56	1	56
CS(=O)(=O)c1ccc2nc(NC(=O)c3cccc(NS(=O)(=O)c4ccc(F)c(F)c4)c3)sc2c1	-6	0.8	83	0.6	84
Cc1cccc(N(CC(=O)N/N=C/c2cc([N+](=O)[O-])ccc2Cl)S(C)(=O)=O)c1C	86*	0.9	9	0.9	8
CCCCOc1ccc(C(O)C(CN2CCCCC2)c2ccccc2)cc1 (configuration not stated)	70*	1.2	nt	1.1	nt
CCN1CCN(c2cc(C)c3cc(NC(=O)c4ccccc4F)ccc3n2)CC1	51*	1	62	0.9	54
CSCCC(NC(=O)C12CC3CC(CC(C3)C1)C2)C(=O)OCC(=O)c1ccc(Cl)cc1 (configuration not stated)	22	1	97	1	87
COc1cc(CCN2C(=O)N[C@@H](c3cccc(C(F)(F)F)c3)C(C(C)=O)=C2C)cc(OC)c1OC	11	1.6	79	2*	86
COc1ccc(C(=O)Nc2ccccc2C(=O)O)cc1Cl	67*	1	97	1	94
